In test [1] the target is Bromodomain-containing protein 4 (Homo sapiens, UniProt O60885). The test is described as follows: Inhibition of His6-tagged BRD4 bromodomain 1 (unknown origin) expressed in Escherichia coli Bl21(DE3) cells incubated for 4 hrs by FP assay. The essentials: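 Fluorescence polarization. Purified bromodomain (His6 tag removed with TEV, size-exclusion purified) equilibrated with fluorescent ligand. Compound or DMSO (2‰ final) then added and left 4 h at room temperature in the dark. Anisotropy read at ex 485/em 530 nm. IC50 values are means of at least two independent experiments; single-point inhibition tested at the listed concentration.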

The target of test [2] is T1, Cyclin-dependent kinase 9 (Homo sapiens, UniProt P50750). The test is described as follows: Inhibition of human CDK9 by mobility shift assay relative to control. The essentials:
(§1)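 Recombinant CDK9 incubated with compound and CTD3 peptide substrate. Activity read by Caliper mobility-shift; Dinaciclib served as positive control. IC50 values are means of at least two independent experiments.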

The target in test [3] is T1, Cyclin-dependent kinase 9. The test is described as follows: Inhibition of human CDK9 at 1 uM by mobility shift assay relative to control. The essentials:
as §1

The target in test [4] is T1, Cyclin-dependent kinase 9. Put plainly: Inhibition of human CDK9 at 100 nM by mobility shift assay relative to control. The essentials: as §1
The target of test [5] is Cyclin-dependent kinase 6 (Homo sapiens) (UniProt Q00534). The test is described as follows: Inhibition of CDK6 (unknown origin) at 1 uM relative to control.
Test [6] has the same target. Put plainly: Inhibition of CDK6 (unknown origin) at 100 nM relative to control.
Test [7] concerns the target Phosphatidylinositol 4,5-bisphosphate 3-kinase catalytic subunit alpha isoform (Homo sapiens) (UniProt P42336). Put plainly: Inhibition PI3Kalpha (unknown origin) at 1 uM relative to control.
The target is the same in test [8]. The test is described as follows: Inhibition PI3Kalpha (unknown origin) at 100 nM relative to control.
Test [9] concerns the target T2, Aurora kinase A (Homo sapiens) (UniProt O14965).
T2 sequence (whole entry): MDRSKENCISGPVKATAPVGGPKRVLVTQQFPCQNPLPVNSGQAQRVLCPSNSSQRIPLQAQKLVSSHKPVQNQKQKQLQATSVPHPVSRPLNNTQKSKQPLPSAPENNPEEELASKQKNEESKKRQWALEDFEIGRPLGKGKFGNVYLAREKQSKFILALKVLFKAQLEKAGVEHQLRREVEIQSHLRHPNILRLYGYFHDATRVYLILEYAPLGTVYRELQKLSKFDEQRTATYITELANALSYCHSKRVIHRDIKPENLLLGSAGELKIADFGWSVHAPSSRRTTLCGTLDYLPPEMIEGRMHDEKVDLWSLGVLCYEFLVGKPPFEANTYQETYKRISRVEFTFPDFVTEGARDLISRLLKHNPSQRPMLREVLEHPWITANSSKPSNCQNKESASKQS
The test is described as follows: Inhibition AuroraA (unknown origin) at 1 uM relative to control.

For test [10], the target named is T2, Aurora kinase A (Homo sapiens). The test is described as follows: Inhibition AuroraA (unknown origin) at 100 nM relative to control.

A word on the IC50: it is the concentration that gives 50% inhibition. In general, inhibition refers to the relative decrease from the control value, in per cent.

Cyclin-dependent kinase 6 (Homo sapiens), sequence (Q00534 whole entry): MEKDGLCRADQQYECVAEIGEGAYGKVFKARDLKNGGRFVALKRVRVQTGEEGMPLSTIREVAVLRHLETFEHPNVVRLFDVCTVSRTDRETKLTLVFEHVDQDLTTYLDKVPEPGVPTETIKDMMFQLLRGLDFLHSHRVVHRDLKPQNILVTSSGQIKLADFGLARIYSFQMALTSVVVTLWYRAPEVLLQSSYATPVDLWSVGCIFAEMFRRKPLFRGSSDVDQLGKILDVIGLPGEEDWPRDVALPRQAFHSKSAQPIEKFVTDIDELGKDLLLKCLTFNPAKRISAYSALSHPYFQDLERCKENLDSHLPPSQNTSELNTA
T1 sequence (P50750 whole entry): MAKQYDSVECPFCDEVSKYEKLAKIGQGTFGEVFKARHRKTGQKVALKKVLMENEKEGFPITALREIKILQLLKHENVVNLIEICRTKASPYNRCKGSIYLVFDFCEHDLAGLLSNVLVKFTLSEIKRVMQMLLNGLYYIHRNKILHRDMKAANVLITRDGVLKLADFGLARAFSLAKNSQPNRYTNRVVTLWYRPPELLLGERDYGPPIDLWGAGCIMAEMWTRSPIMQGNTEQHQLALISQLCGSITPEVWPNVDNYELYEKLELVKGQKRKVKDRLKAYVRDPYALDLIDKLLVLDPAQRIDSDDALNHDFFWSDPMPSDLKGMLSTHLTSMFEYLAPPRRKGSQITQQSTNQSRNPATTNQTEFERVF
Phosphatidylinositol 4,5-bisphosphate 3-kinase catalytic subunit alpha isoform (Homo sapiens), sequence (P42336 whole entry, canonical isoform): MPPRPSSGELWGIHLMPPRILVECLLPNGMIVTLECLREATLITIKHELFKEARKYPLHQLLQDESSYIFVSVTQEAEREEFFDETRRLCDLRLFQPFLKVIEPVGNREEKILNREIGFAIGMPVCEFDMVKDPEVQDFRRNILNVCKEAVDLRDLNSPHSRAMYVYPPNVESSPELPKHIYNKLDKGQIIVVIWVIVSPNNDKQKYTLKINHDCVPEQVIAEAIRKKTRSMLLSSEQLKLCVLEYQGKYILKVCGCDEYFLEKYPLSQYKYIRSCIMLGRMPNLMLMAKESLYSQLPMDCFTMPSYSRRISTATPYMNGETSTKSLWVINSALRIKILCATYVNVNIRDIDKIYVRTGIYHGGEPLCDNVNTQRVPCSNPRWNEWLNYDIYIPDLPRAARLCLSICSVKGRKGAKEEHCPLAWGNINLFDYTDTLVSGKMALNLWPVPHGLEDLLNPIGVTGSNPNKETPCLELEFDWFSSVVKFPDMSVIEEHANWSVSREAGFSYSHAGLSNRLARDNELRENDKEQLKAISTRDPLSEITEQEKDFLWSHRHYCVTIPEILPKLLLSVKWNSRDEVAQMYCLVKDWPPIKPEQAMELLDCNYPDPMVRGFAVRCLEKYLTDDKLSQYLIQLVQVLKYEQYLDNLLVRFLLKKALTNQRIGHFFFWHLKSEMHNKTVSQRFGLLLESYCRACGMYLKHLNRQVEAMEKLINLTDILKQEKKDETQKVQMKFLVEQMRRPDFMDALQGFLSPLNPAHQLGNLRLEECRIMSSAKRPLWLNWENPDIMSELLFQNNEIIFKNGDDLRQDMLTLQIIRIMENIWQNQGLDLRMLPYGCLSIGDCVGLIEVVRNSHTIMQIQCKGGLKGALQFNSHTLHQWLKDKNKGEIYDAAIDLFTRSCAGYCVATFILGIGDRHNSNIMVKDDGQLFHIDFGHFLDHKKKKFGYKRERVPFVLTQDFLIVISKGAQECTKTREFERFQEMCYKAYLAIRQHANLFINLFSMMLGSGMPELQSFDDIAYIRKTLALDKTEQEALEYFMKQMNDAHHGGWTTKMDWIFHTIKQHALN

Regarding `CC(C)N1c2cc(Nc3nccc(-c4cccc5nn(C)cc45)n3)ccc2N(C)C(=O)[C@H]1C`, the figures for the IC50 in test [1] and in [2] were 168 nM and 110 nM, respectively.

In the case of `CC(C)N1c2cc(Nc3nccc(-c4cccc5cnccc45)n3)ccc2N(C)C(=O)[C@H]1C`, the 50% inhibitory concentration (IC50) worked out at 75.9 nM in test [1] and 79.8 nM in test [2].

As for `Cc1ccc(-c2ccnc(Nc3ccc4c(c3)N(C(C)C)[C@H](C)C(=O)N4C)n2)cc1`, the IC50 worked out at 5850 nM in [1] and 488 nM in [2].

Turning to `CC(C)N1c2cc(Nc3nccc(-c4ccc(N)cc4)n3)ccc2N(C)C(=O)[C@H]1C`, the IC50 in test [1] was 480 nM; in test [2], 48.9 nM.

As to `COc1cc(F)ccc1-c1ccnc(Nc2ccc3c(c2)N(C(C)C)[C@H](C)C(=O)N3C)n1`, the IC50 stood at 497 nM in test [1] and 46.9 nM in test [2].

`CC(C)N1c2cc(Nc3cccc(-c4ccccc4)c3)ccc2N(C)C(=O)[C@H]1C` displayed an IC50 in [1] of 357 nM. For the same molecule, the inhibition in [3] was 1.3%; in test [4] it was -6.1%; in test [5], 0.9%; in [6], 1.8%; in [7], 6.1%; in test [8] it was -4.8%. The inhibition in [9] is -1.5%; in test [10] it was -3.4%.

`CC(C)N1c2cc(Nc3nccc(-c4c[nH]c5ccccc45)n3)ccc2N(C)C(=O)[C@H]1C` had an IC50 in test [1] of 329 nM. In addition, the inhibition in test [3] was 58.6%; in test [4], 7.6%.

Regarding `Cc1cc(F)ccc1-c1ccnc(Nc2ccc3c(c2)N(C(C)C)[C@H](C)C(=O)N3C)n1`, the half-inhibitory concentration (IC50) in test [1] was 156 nM; in test [2], 578 nM.

`CC(C)N1c2cc(Nc3ncc(F)c(-c4cncc5ccccc45)n3)ccc2N(C)C(=O)[C@H]1C`: the IC50 is 81.3 nM in test [1] and 23.9 nM in [2].

The molecule `CC(C)N1c2cc(Nc3nccc(-c4cccc(C#N)c4)n3)ccc2N(C)C(=O)[C@H]1C` registered an IC50 in test [1] of 161 nM. In addition, the inhibition was 71.8% in test [3]; 25.2% in test [4]; 2.8% in [5]; -0.8% in [6]; 63.1% in [7]; 14.1% in test [8]. Moreover, the inhibition was 54.4% in [9] and 8.7% in [10].

In the case of `CC(C)N1c2cc(Nc3nccc(-c4ccncc4)n3)ccc2N(C)C(=O)[C@H]1C`, half-maximal inhibition in [1] (IC50) was put at 83 nM. Besides, the inhibition worked out at 98% in test [3]; 94.5% in [4]; 7.7% in [5]; 0.2% in test [6]; 82.4% in test [7]; 37.5% in [8]. The figures for the inhibition in test [9] and in test [10] were 43.7% and 4%, respectively.

For the molecule `Cc1cccc(-c2ccnc(Nc3ccc4c(c3)N(C(C)C)[C@H](C)C(=O)N4C)n2)c1`, the concentration for half-maximal inhibition (IC50) in test [1] came out at 760 nM; in test [2], 196 nM.

Turning to `COc1cccc(-c2ccnc(Nc3ccc4c(c3)N(C(C)C)[C@H](C)C(=O)N4C)n2)c1`, the IC50 in test [1] came out at 965 nM; in test [2], 126 nM.

Take `CC(C)N1c2cc(Nc3nccc(-c4cccc(Nc5ccccc5)c4)n3)ccc2N(C)C(=O)[C@H]1C`: the inhibition in [3] was 47.8%; in test [4], 8.8%.

Consider `CNc1cccc(-c2ccnc(Nc3ccc4c(c3)N(C(C)C)[C@H](C)C(=O)N4C)n2)c1`, for which the IC50 in test [1] came out at 173 nM; in test [2], 22 nM.

`COc1ccccc1-c1cccc(Nc2ccc3c(c2)N(C(C)C)[C@H](C)C(=O)N3C)c1` yielded an IC50 in [1] of 820 nM. Besides, the inhibition is 3.8% in [3]; -3% in [4]; -0.1% in [5]; -1.4% in [6]; 3% in [7]; -2.6% in test [8]. The figures for the inhibition in [9] and in test [10] were -0.8% and 1.1%, respectively.

`CC(C)N1c2cc(Nc3cccc(-c4ccncc4)c3)ccc2N(C)C(=O)[C@H]1C` yielded an IC50 in test [1] of 77.3 nM. The inhibition in test [3] was 0.7%; in [4], 2.2%; in [5], 0.7%; in test [6], 2.7%; in [7] it was -1%; in test [8] it was -4.1%. Besides, the figures for the inhibition in test [9] and in [10] were 14.2% and -6.1%, respectively.

`CC(C)N1c2cc(Nc3nccc(-c4ccnc5ccccc45)n3)ccc2N(C)C(=O)[C@H]1C`: the half-maximal inhibitory concentration (IC50) in test [1] was determined as 25.3 nM; in test [2], 19.8 nM.

Consider `CC(C)Nc1cccc(-c2ccnc(Nc3ccc4c(c3)N(C(C)C)[C@H](C)C(=O)N4C)n2)c1`, for which the half-maximal inhibitory concentration (IC50) in test [1] stood at 268 nM; in [2] it was 50.9 nM.

As to `CC(C)N1c2cc(Nc3ncc(Cl)c(-c4cncc5ccccc45)n3)ccc2N(C)C(=O)[C@H]1C`, the concentration for half-maximal inhibition (IC50) in test [1] stood at 58.1 nM; in test [2] it was 23 nM.

On to `CC(C)N1c2cc(Nc3nccc(-c4cccc5[nH]ccc45)n3)ccc2N(C)C(=O)[C@H]1C`, for which the half-maximal inhibitory concentration (IC50) was found to be 288 nM in test [1] and 13.8 nM in test [2].

As for `CC(C)N1c2cc(Nc3nccc(-c4ccccc4)n3)ccc2N(C)C(=O)[C@H]1C`, inhibition in test [1] was half-maximal at 193 nM (IC50). For the same molecule, the inhibition was 102% in [3]; 83.4% in test [4]; 4.8% in test [5]; -0.8% in test [6]; 22.9% in test [7]; 0% in test [8]. In addition, the inhibition in test [10] amounted to 10.6%.

Take `CC(C)N1c2cc(Nc3nccc(-c4cccc(N)c4)n3)ccc2N(C)C(=O)[C@H]1C`: the IC50 in [1] came out at 120 nM; in test [2], 5.9 nM.

For `CC(C)N1c2cc(Nc3nccc(-c4cccc5ncccc45)n3)ccc2N(C)C(=O)[C@H]1C`, the IC50 came out at 15.2 nM in test [1] and 81.6 nM in test [2].

Consider `CCNc1cccc(-c2ccnc(Nc3ccc4c(c3)N(C(C)C)[C@H](C)C(=O)N4C)n2)c1`, for which the 50% inhibitory concentration (IC50) in test [1] was found to be 319 nM; in test [2] it was 37.8 nM.

`COc1ccc(-c2ccnc(Nc3ccc4c(c3)N(C(C)C)[C@H](C)C(=O)N4C)n2)cc1`: the IC50 was 535 nM in [1] and 31.7 nM in [2].

For `CC(C)N1c2cc(Nc3nccc(-c4ccccc4N)n3)ccc2N(C)C(=O)[C@H]1C`, the IC50 in [1] amounted to 251 nM; in [2], 39.2 nM.

In the case of `Cc1cnc(Nc2ccc3c(c2)N(C(C)C)[C@H](C)C(=O)N3C)nc1-c1cncc2ccccc12`, the IC50 in [1] amounted to 19.1 nM; in test [2] it was 100 nM.

In the case of `CC(C)N1c2cc(Nc3nccc(-c4cccc5c4CCCN5)n3)ccc2N(C)C(=O)[C@H]1C`, the IC50 in [1] worked out at 27 nM; in test [2] it was 67 nM.

As for `Cc1ccccc1-c1ccnc(Nc2ccc3c(c2)N(C(C)C)[C@H](C)C(=O)N3C)n1`, 271 nM corresponded to half-maximal inhibition in test [1] (IC50). Moreover, the inhibition in test [3] was 1%; in test [4] it was 1.5%.

For the molecule `Cc1ccc(N)cc1-c1ccnc(Nc2ccc3c(c2)N(C(C)C)[C@H](C)C(=O)N3C)n1`, the IC50 in test [1] was 236 nM; in test [2] it was 151 nM.

Turning to `Cc1c(N)cccc1-c1ccnc(Nc2ccc3c(c2)N(C(C)C)[C@H](C)C(=O)N3C)n1`, the results for the IC50 in [1] and in test [2] were 115 nM and 183 nM, respectively.

Source of the values: ChEMBL document CHEMBL4725348, “Rational Design and Evaluation of 6-(Pyrimidin-2-ylamino)-3,4-dihydroquinoxalin-2(1H)-ones as Polypharmacological Inhibitors of BET and Kinases” (J Med Chem, 2020).
